# Most compounds without a hit are left out; they make up all but 3% or so of the library.
# S100A4 inh HTS = S100A4-myosin IIA interaction inhibition; P26447; S100A4/TAMRA-MyoIIA peptide fluorescence polarization; inhibition, % at 10.7 µM; hit rate 0.14% among 360,000;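 active = mean inhibition of at least 70% across replicates, with every replicate also reaching that level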
# Target sequence (P26447 whole entry, looked up): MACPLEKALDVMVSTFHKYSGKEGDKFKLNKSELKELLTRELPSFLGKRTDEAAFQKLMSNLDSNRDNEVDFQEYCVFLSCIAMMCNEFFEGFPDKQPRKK
#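 System – human S100A4 monomer protein, biochemical binding assay · Buffer or medium – Calcium-containing HEPES buffer, pH 7.2 · Timing – 5 min between mix addition and reading · Also added – TAMRA-labelled myosin IIA heavy-chain peptide probe, 5 nM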
# PGC1a acetyl inh = lowers PGC1a acetylation signal in U2OS cells. AlphaScreen anti-acetyl-lysine; with virally co-expressed GCN5 acetyltransferase. inhibition, % at 15.6 µM. hit rate 0.17% among 350,000. AID 651687;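 active = every replicate shows inhibition of at least 40%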;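 note: 0% = neutral control wells and 100% = positive control wells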
# rRNA inh HTS = selective bacterial rRNA inhibition in E. coli. AID 720706. hit rate 1.6% among 350,000. GFP signal change (wild-type ribosome), % (concentration not given with the values). E. coli WT GFP vs humanized-ribosome RFP mutants, fluorescence, 24 h; active compounds read low; DMSO median 0, no signal -100;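 active = significant combined selectivity score with lowered wild-type GFP, culture density cut under 30%, mutant RFP and density less affected; inactive = any of these conditions unmet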
# Cneo AK release = Cryptococcus neoformans lysis via adenylate kinase release; hit rate 0.2% among 360,000; C. neoformans lysis, adenylate kinase release luminescence, 4 h; normalised: neutral wells 0, clomiphene wells 100; lysis activity, % at 15 µM;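 active = mean lysis activity across replicates of at least 80%, whatever share of replicates individually reach that level; inactive = mean lysis activity below 80%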
#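 Material: C. neoformans cells | Amount: Yeast cell density of 5 × 10^6 cells/mL | Medium: Fresh YPD growth medium | Dosing: Single dose | Times: Static 4 h at 37 °C with compound, 1 h detection | Detection: AK luminescence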
# Statin myotox sup = protects C2C12 myotubes from simvastatin toxicity; hit rate 0.78% among 330,000; ATP luminescence, 48 h; scaled: DMSO 0, geranylgeraniol control 100; rescue of ATP level, % at 7.49 µM;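 active = mean ATP rescue above about 67%, or every replicate alone reaching that limit, limit read from the data, passing the limit was not always enough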;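 note: myotubes were challenged with 10 µM simvastatin during compound exposure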
# SIRT5 block = inhibitors of human sirtuin-5 desuccinylase; Q9NXA8; Purified SirT5, succinyl-peptide AMC, trypsin-coupled fluorescence; inhibition, % at 15 µM; hit rate 1.1% among 330,000; AID 652115; in the data active = inhibition above about 15%
# Target sequence (Q9NXA8 whole entry, looked up): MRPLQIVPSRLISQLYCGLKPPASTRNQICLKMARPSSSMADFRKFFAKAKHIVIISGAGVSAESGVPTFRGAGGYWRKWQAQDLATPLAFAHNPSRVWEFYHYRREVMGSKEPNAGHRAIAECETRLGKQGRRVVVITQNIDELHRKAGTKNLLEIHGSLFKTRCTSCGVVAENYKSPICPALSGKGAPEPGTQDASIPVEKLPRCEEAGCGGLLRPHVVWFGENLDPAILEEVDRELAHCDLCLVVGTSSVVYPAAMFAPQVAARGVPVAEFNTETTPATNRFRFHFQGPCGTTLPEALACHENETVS
# Numbers without * were called inactive; nt = no result shown.
SMILES,S100A4 inh HTS,PGC1a acetyl inh,rRNA inh HTS,Cneo AK release,Statin myotox sup,SIRT5 block
Cc1cccc(N2C(=O)C(O)=C(C(=O)c3cccs3)C2c2cccc(Oc3ccccc3)c2)n1 (stereo not drawn),0,nt,nt,0,nt,2
COc1ccc(S(=O)(=O)N(C)C[C@H]2Oc3ccc(NC(=O)Nc4ccc(F)cc4)cc3C(=O)N([C@H](C)CO)C[C@H]2C)cc1,-8,5,-1,6,-48,21*
Clc1cccc(Cc2c(-c3cccc(Br)c3)nc3ccc(Br)cn23)c1,-7,-11,-6,-1,-6,-11
Cc1ccc2cc(C)c3nnc(SCC(=O)c4cccs4)n3c2c1C,-2,nt,-39*,nt,nt,-2
CS(=O)(=O)N1CCCC(C(=O)NCc2ccccn2)C1 (stereo not drawn),-1,47*,12,-1,-9,2
O=C(CCN1CCCCC1)N[C@@H]1C=C[C@H](CC(=O)N2CCC(Cc3ccccc3)CC2)O[C@@H]1CO,5,-8,0,-2,-2,-1
Cc1ccsc1-c1n[nH]c(=S)n1C1CCCCC1,-3,nt,-41*,nt,nt,-5
O=CN/N=C/c1c(O)ccc2ccccc12,-3,nt,-20*,nt,1,-1
O=C(NNC(=S)Nc1ccc(F)cc1)C1CC1c1ccc(Cl)cc1 (stereo not drawn),1,nt,-52*,nt,nt,-4
N#C[C@H]1[C@H](c2ccccc2C2=CCCC2)[C@H](CO)N1C(=O)NC1CCCCC1,-1,8,-12,nt,nt,3
C=C(C)Cn1c(=S)[nH]c2ccccc2c1=O,nt,10,nt,-1,144*,nt
CCC(=O)N1CC2(C1)[C@H](c1ccc(-c3ccc(C)cc3)cc1)[C@@H](CO)N2S(=O)(=O)CC,-7,1,-4,nt,nt,-2
CCOc1ccccc1OCCOc1ccccc1OC(C)C,nt,0,nt,-2,nt,nt
CCCCCSc1nnc(C)c(=O)[nH]1,-1,91*,-4,nt,nt,-4
C[C@@H]1CN([C@@H](C)CO)S(=O)(=O)c2ccc(C3=CCCC3)cc2O[C@@H]1CN(C)Cc1cccc(C(=O)O)c1,4,6,2,0,-1,5
O=C(C[C@@H]1CC[C@H]2[C@@H](COC[C@@H](O)CN2C(=O)c2cnccn2)O1)NCc1ccccc1,2,-8,6,0,2,-4
C[C@@H]1CN([C@@H](C)CO)C(=O)c2cc(NS(=O)(=O)c3ccc(F)cc3)ccc2O[C@H]1CN(C)Cc1ccc(C(F)(F)F)cc1,nt,3,-1,nt,7,nt
CCCNC(=O)N(C)C[C@H]1Oc2ncc(C3=CCCC3)cc2C(=O)N([C@H](C)CO)C[C@H]1C,3,9,5,-6,19,-4
C[C@@H]1CN([C@@H](C)CO)C(=O)c2cccc(NC(=O)c3ccc(-c4nccs4)cc3)c2O[C@@H]1CN(C)Cc1ccc(C(F)(F)F)cc1,-4,-33,-5,4,74*,26*
C[C@H](CO)N1C[C@H](C)[C@@H](CN(C)Cc2ccc(C(=O)Nc3ccccc3N)cc2)Oc2ccc(NC(=O)Nc3ccc(C(F)(F)F)cc3)cc2C1=O,-2,-1,-3,0,82*,nt
O=C(O)C1CCCCC1C(=O)Nc1ccc(S(=O)(=O)N2CCCC2)cc1 (stereo not drawn),0,nt,14,0,26,17*
N#Cc1nc(-c2ccco2)oc1NCCCn1ccnc1,nt,-3,nt,nt,129*,nt
CCCC#Cc1cnc2c(c1)C(=O)N([C@H](C)CO)C[C@@H](C)[C@@H](CN(C)C(=O)C1CCCCC1)O2,nt,-6,7,nt,-2,nt
COc1ccc(S(=O)(=O)O/N=C2\CCCc3ccccc32)cc1,nt,-15,nt,0,72*,nt
O=C(/C=C\Nc1ccc(S(=O)(=O)Nc2ncccn2)cc1)c1cccc2ccccc12,-6,nt,-20*,nt,nt,2
CCC(=O)N[C@@H]1C=C[C@H](CC(=O)NCCN2CCCCC2)O[C@H]1CO,0,4,3,10,-2,-4
CCN1[C@@H]2c3ccc(-c4ccccc4)c(=O)n3C[C@@H]2[C@@H](CO)[C@@H]1C(=O)NCc1ccccc1,1,nt,-3,-2,0,22*
Cc1ccc(-n2c(O)c(C=Nc3ccccc3-c3n[nH]c(=S)[nH]c3=O)c3ccccc3c2=O)c(C)c1,8,-7,-44,nt,9,11
O=C1CN(Cc2ccc(F)cc2)C[C@@H]2[C@@H](c3ccc(-c4ccccc4F)cc3)[C@H](CO)N12,112*,2,-15,nt,nt,1

# Screening data (PubChem BioAssay)
